Consider 69 compounds from ChEMBL document CHEMBL4513216, “Probing the Open Global Health Chemical Diversity Library for Multistage-Active Starting Points for Next-Generation Antimalarials” (ACS Infect Dis, 2020).

A short description of the data set: Toxicity liver stage against HepG2, at 10uM. The format is cell-based. Also noted: test concentration 10 uM, cell line HepG2-A16-CD81EGFP. The settings on record: human, HepG2-A16-CD81EGFP cells; read-out: INHIBITION
The essentials:
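Uninfected HepG2-A16-CD81EGFP cells, 3 × 10^3 per well, 1536-well, plated on prespotted compound at 10 μM final, parasite-free screening media added to match infected plates; puromycin 10 μM positive, DMSO 0.5% negative; run in parallel with 48 h PbLuc assay at 37 °C, 5% CO2; viability by CellTiter-Glo luminescence, normalized to controls.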
As for `Cc1ccccc1CN1CCC[C@H]1c1nc(-c2cncnc2N)no1`, the cytotoxicity at 10 µM was -0.921%.
Regarding `COc1coc(C(=O)Nc2nc(-c3ccncc3)cs2)cc1=O`, the cytotoxicity at 10 µM was -7.97%.
As to `CCc1ccc(S(=O)(=O)N2CC3(COC(C)(C)OC3)C2)s1`, the cytotoxicity at 10 µM is 5.76%.
For the compound `Cn1cc(CN2CCCC3(CCN(Cc4ccncc4)C3=O)C2)cn1` (centres undefined), the cytotoxicity at 10 µM worked out at 8.68%.
On to `COc1cccc([C@@]2(O)CC[C@@H]3CN(C(=O)c4ccn(C)n4)C[C@@H]32)c1`, for which the cytotoxicity at 10 µM is 2%.
On to `c1cc(CN2CCCCC2c2ccc(Nc3cnccn3)nc2)ccn1` (centres undefined), for which the cytotoxicity at 10 µM came to 7.38%.
For the compound `CC(=O)NCCNC(=O)Nc1cc(C(C)(C)C)sc1C#N`, the cytotoxicity at 10 µM was 0.665%.
`COC(=O)c1ccoc1CN(C1CC1)C1CCS(=O)(=O)C1` (centres undefined): the cytotoxicity at 10 µM was determined as 2.22%.
As for `Cc1ccccc1CN(C)C(C(N)=O)c1ccccc1` (centres undefined), the figure is 13.1%; as for `CC1CCC(O)(Cn2ncnc2-c2cccc(C#N)c2)CC1` (centres undefined), 0.775%.
As for `O=C(CCC1CCCCO1)NCc1cnn(-c2ccc(F)cc2F)c1` (centres undefined), the figure is -11.4%; as for `O=C(NCCN1CCOCC1)c1ccc(OCc2ccccc2)nc1`, -5.97%.
On to `O=C(OC1CCC1)c1ncccc1C(F)(F)F`, for which the cytotoxicity at 10 µM is 10.6%.
Consider `CN(Cc1ccc2c(c1)OCO2)C(=O)c1ccc(=O)n(C)c1`, for which the cytotoxicity at 10 µM is -9.17%.
To `CCCC(NC(=O)c1ccccc1Br)c1nnn[nH]1` (centres undefined) belongs -1.8%; to `CCn1ncc2c1CCCC2NCc1csc(C(C)C)n1` (centres undefined), -1.69%; to `Cc1ccc(O)c(CNCC(C)c2nc3ccccc3o2)n1` (centres undefined), -1.74%.
With `CC(C)Nc1ncccc1C(=O)NCc1ccnn1C`, the cytotoxicity at 10 µM was -5.87%.
In the case of `CCCN(C(=O)c1ocnc1C)C1CCCN(Cc2ccccc2)C1` (centres undefined), the cytotoxicity at 10 µM is -7.79%.
Regarding `Cc1cc(=O)[nH]cc1C(=O)N1CCN(C)c2ccccc2C1`, the cytotoxicity at 10 µM was -10.1%.
On to `Cc1cnn(CC(C)NCc2c(C)nn(Cc3ccccc3)c2C)c1` (centres undefined), for which the cytotoxicity at 10 µM is -4.66%.
With `Cc1cnn(CC2CCCN2Cc2cc(=O)n3cccc(C)c3n2)c1` (centres undefined), the cytotoxicity at 10 µM came out at 0.442%.
Take `CN(C)CC(=O)N1CCc2sc(C(=O)N3CCOCC3)cc21`: the cytotoxicity at 10 µM is -99.4%.
Regarding `CC(=O)N1CCC2(CC1)c1ncc(-c3ccccc3)n1CCN2C`, the cytotoxicity at 10 µM was -104%.
`O=C(c1ccco1)N1CCC2(CCCN(c3ncc(F)cn3)C2)C1` (centres undefined): the cytotoxicity at 10 µM was -88.4%.
As for `CN1CCN(Cc2cnc3n2CCN(C(=O)c2ccncc2)C3)CC1`, the figure is -73.8%; as for `CCc1ccccc1OCCN1CCC(NS(C)(=O)=O)CC1`, -20.4%; as for `O=C(c1c[nH]cn1)N1CCC(n2cc(-c3ccsc3)nn2)CC1`, -14.3%.
As to `COCc1noc(-c2ccc(N3CCCC3c3nccs3)nc2)n1` (centres undefined), the cytotoxicity at 10 µM was 7.12%.
Consider `NCCO[C@H]1C[C@@H](O)C12CCN(C1Cc3ccccc3C1)CC2`, for which the cytotoxicity at 10 µM stood at 20.7%.
For `COCCCN1C(=O)CC[C@H]2CN(c3ccc(C(N)=O)cn3)CC[C@H]21`, the cytotoxicity at 10 µM turned out to be 5.03%.
As for `CCC[C@@H]1CN(S(=O)(=O)c2ccc(OC)c(OC)c2)C[C@H]1NC(C)=O`, the figure is 3.06%.
On to `CCc1cc(C(=O)NCC2CCN(Cc3ccncc3)CC2)on1`, for which the cytotoxicity at 10 µM was determined as 10.4%.
`CN(CCCN1CCCC1)[C@@H]1c2ccccc2C2(CCNCC2)[C@H]1O`: the cytotoxicity at 10 µM was -3.99%.
As for `CN(C)Cc1nnc(C2CCCN(c3nccc4ccccc34)C2)n1C` (centres undefined), the figure is -0.928%.
Consider `CCN(CC)C(=O)c1ccc(Cl)c(NC(=O)c2cc(C(C)C)on2)c1`, for which the cytotoxicity at 10 µM was 6.9%.
To `COc1cccc(S(=O)(=O)N2CCN(C)[C@@H]3CS(=O)(=O)C[C@@H]32)c1` belongs -9.6%.
In the case of `Cc1cc(C(F)(F)F)nc(CCNC(C)Cn2ccnc2)n1` (centres undefined), the cytotoxicity at 10 µM came to 4.21%.
With `CNc1ncc(CN(C)c2nccc(CCC(F)(F)F)n2)cn1`, the cytotoxicity at 10 µM is -16.3%.
On to `CN1CC2(CCN(Cc3cccc(C#N)c3)CC2)CC1=O`, for which the cytotoxicity at 10 µM is -0.145%.
On to `Cc1ccc(C(=O)N2C[C@@H](C(=O)O)[C@H](c3ccncc3)C2)cc1F`, for which the cytotoxicity at 10 µM was -11.2%.
As for `COc1ccc(C(=O)C2CCCN(Cc3ccc(C)o3)C2)c(OC)c1` (centres undefined), the cytotoxicity at 10 µM was found to be 1.17%.
Turning to `Cc1ncccc1O[C@H]1CCN(C(=O)Cc2cccs2)CC[C@@H]1O`, the cytotoxicity at 10 µM worked out at 5.92%.
Regarding `COCc1cccc(CNC(=O)c2c(C)noc2C(C)C)c1`, the cytotoxicity at 10 µM came out at 0.153%.
`O=C(CN1CCCC1Cn1cncn1)NCCOc1ccc(F)cc1` (centres undefined): the cytotoxicity at 10 µM was -3.56%.
Consider `CC(C)Oc1ncccc1CNC(=O)NC1CCOc2ccccc21` (centres undefined), for which the cytotoxicity at 10 µM was -3.16%.
For the compound `CC(C)Sc1ncccc1C(=O)NCc1ccoc1`, the cytotoxicity at 10 µM was -0.945%.
Take `CCN(c1cc(C)cc(C)c1)S(=O)(=O)c1cc(C(=O)O)cs1`: the cytotoxicity at 10 µM was -1.92%.
With `Cc1nc(CN2CCN(C(=O)c3ccnc(N(C)C)c3)CC2)cs1`, the cytotoxicity at 10 µM amounted to 1.42%.
Take `Cc1nn(C)c(N2CCOCC2)c1CNCc1ccc(C(C)O)cc1` (centres undefined): the cytotoxicity at 10 µM is -4.93%.
For `Cc1ncsc1C(=O)NC1CCN(CC(=O)N(C)C(C)(C)C#N)CC1`, the cytotoxicity at 10 µM is -3.88%.
As for `Cc1nc2ccnn2c(C)c1CCC(=O)N1CCC(C(N)=O)CC1`, the figure is -9.26%.
In the case of `CC(N(C)Cc1nc2c(cnn2C)c(=O)[nH]1)C(C)(C)C` (centres undefined), the cytotoxicity at 10 µM is -3.09%.
Turning to `CN(Cc1nnc(C2CC2)n1C)C1CCN(Cc2ccon2)C1` (centres undefined), the cytotoxicity at 10 µM is -9.04%.
To `Cc1noc(CN(Cc2ccc3c(c2)OCO3)C2CCCC2)n1` belongs -5.28%; to `Cc1[nH]ncc1C(=O)N1CCCC(n2cncn2)C1` (centres undefined), 7.75%.
With `Fc1cnc(N2C[C@@H]3COC[C@]3(COc3ccccn3)C2)nc1`, the cytotoxicity at 10 µM was -5.43%.
For the compound `CN(C)C(=O)CO[C@H]1CN(Cc2cccc(F)c2)[C@@H]2CCCO[C@H]12`, the cytotoxicity at 10 µM was -2.76%.
For the compound `CN1CCO[C@@H]2CN(C(=O)c3ccc4[nH]ccc4c3)CC[C@@H]2C1`, the cytotoxicity at 10 µM is -108%.
For `Cc1ccccc1CN1C[C@@H](C(=O)N2CCCCO2)C[C@H]2OCC[C@H]21`, the cytotoxicity at 10 µM was -68.5%.
Regarding `CN(C)C(=O)[C@@H]1CCO[C@@H]2CCN(CCOCc3ccccc3)C[C@H]21`, the cytotoxicity at 10 µM was -0.902%.
As for `Cc1ccc(N2C[C@H](C(=O)NCC3CC3)[C@@H]3CCO[C@@H]3C2)nn1`, the cytotoxicity at 10 µM was -67.6%.
For the compound `COCCN1CCc2cc(C(=O)O)c(-c3ccoc3)nc2CC1`, the cytotoxicity at 10 µM is -75.6%.
As for `Cc1nc[nH]c1CN1C[C@@H]2OCCN(c3ncccn3)[C@@H]2C1`, the figure is -70.4%.
On to `Cc1ccc(CN2CCOC3(COCCN(C(C)C)C3)C2)o1` (centres undefined), for which the cytotoxicity at 10 µM was -107%.
Consider `Cc1noc(C)c1CN1CCc2ncnc(-c3cnn(C)c3)c2CC1`, for which the cytotoxicity at 10 µM is -98.4%.
Regarding `Cc1cnc(C(=O)N2Cc3ncn(C)c3C(COCC(C)C)C2)cn1` (centres undefined), the cytotoxicity at 10 µM is -112%.
For the compound `CCn1ncc2c1C(COC)N(C(=O)CCc1ccccc1)CC2` (centres undefined), the cytotoxicity at 10 µM was -96.8%.
In the case of `Cc1nc(CN2C[C@@H]3COC[C@]3(COCC(=O)N(C)C)C2)cs1`, the cytotoxicity at 10 µM was found to be 1.41%.
